Results published in paper PMC7254805 (ACS Omega, 2020).
In brackets after ≈: the same amount, converted by molar mass. Entries after “also recorded” stand apart in the source; their conditions may differ.

Tests used:
[1] = molecular target: HCV NS3/4A protease (Hepatitis C virus, UniProt P26662); test: HCV NS3/4A protease fluorimetric activity assay; type: biochemical
Summary of the method: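 Purified single-chain NS3/4A (scNS3/4A, 0.1 μM) is pre-incubated with test compound, then purified EGFP-NS5A/B-CBD fusion substrate (0.5 μM) is added for 1 h at 37 °C. Cellulose slurry stops the reaction; after centrifugation, supernatant fluorescence is read at 484/538 nm. Compounds are screened at 50 μM, with dose response over 10–100 μM. Activity is relative to a no-compound reaction (100%); telaprevir is the positive control.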

[2] = test system: BALB/c mice; test: Acute oral toxicity in mice; type: in vivo; conditions: for maximum acute tolerance dose: BALB/c mice
[3] = test system: BALB/c mice; test: Sub-acute; type: in vivo
Summary of the method: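 Sub-acute oral toxicity per OECD 407 in BALB/c mice. Test compounds are given orally daily for 28 consecutive days at 1000 or 500 mg/kg b. wt/day, in water or PEG-400. Vehicle controls receive water or PEG-400 at 200 μL/day/mouse. Body weight, food and water intake, behaviour and toxicity signs are recorded. Liver sections (5 μm) are H&E-stained for light microscopy.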

[4] = Oral bioavailability in mice, plasma RP-HPLC; type: in vivo, BALB/c mice
[5] = Aqueous solubility; type: physicochemical; conditions: water
[6] = molecular target: trypsin (Sus scrofa, UniProt P00761); test: Cellular serine protease; type: biochemical; conditions: up to 250 μM
Summary of the method: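 Trypsin is pre-incubated with increasing test compound concentrations, then FITC-labelled casein substrate is added for 1 h at 37 °C. The reaction is stopped with trichloroacetic acid (6.1 N) and centrifuged. Supernatant fluorescence is read at excitation 485 nm and emission 538 nm. Activity is expressed relative to a no-compound reaction (100%); G. max trypsin inhibitor is the positive control.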

[7] = test system: Huh7.5 cells; test: Cell viability MTT assay; type: cell-based; conditions: up to 5 mM
Summary of the method: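 Huh7.5 cells are seeded at 2 × 10^4 per well in DMEM with 10% serum and incubated overnight at 37 °C. After 12 h, cells are treated with a range of test compound concentrations, and viability is read by MTT. Untreated cells serve as control. Data are mean ± SD of three independent experiments; CC50 is taken from the dose response.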

[8] = test system: Huh7 cells harboring HCV monocistronic replicon genotype 2a (Rep2a); test: HCV replication assay in Rep2a cell line; type: cell-based, HCV genotype 2a; conditions: at 250 μM, compared with Telaprevir
[9] = BALB/c, mouse, plasma, po, 500 mg/kg

HCV NS3/4A protease, sequence (P26662 1027-1208, other chains not shown): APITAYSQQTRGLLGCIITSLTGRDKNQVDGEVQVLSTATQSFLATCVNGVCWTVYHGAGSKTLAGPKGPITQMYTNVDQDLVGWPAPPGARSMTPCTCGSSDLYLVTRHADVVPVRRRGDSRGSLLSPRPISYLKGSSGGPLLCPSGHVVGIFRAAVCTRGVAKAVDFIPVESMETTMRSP
trypsin, sequence (P00761 9-231): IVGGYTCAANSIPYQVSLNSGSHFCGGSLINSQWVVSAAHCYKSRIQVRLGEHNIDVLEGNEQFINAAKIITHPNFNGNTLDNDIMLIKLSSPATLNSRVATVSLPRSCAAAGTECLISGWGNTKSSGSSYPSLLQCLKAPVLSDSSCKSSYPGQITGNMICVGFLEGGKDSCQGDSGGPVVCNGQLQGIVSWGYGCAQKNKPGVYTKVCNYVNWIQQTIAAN

COC[C@@H](Cc1ccc(OC)c(OC)c1)[C@@H](COC)Cc1ccc(OC)c(OC)c1 [phyllanthin, reference compound]
IC50 [1]: ~50 µM
death of mice ([2]; oral, 2000 mg/kg b. wt): 100%
maximum acute tolerance dose ([2]; oral): 1500 mg/kg b. wt
changes in general behavior and body weights ([3]; 500 mg/kg b. wt/day oral in PEG-400, 28 consecutive days): did not exhibit any undesirable changes
bioavailability (plasma, up to 24 h) ([4]; 500 mg/kg b. wt p.o): could not observe any bioavailability
absorbed concentration in plasma ([4]; 1500 mg/kg b. wt p.o): very low concentration
solubility [5]: 250 µg/mL (≈ 597 µM)

COc1ccc(CC(CC(=O)O)C(=O)O)cc1OC (centres unmarked) [D8, 2-(3,4-Dimethoxybenzyl)succinic Acid]
IC50 [1]: < 10 µM
IC90 [1]: 50 µM
inhibition of trypsin activity [6]: did not show an inhibition; also recorded: does not occur even at 250 μM
cellular toxicity [7]: did not induce any toxicity; also recorded: no perceptible cellular toxicity
reduction in HCV negative strand synthesis [8]: matching that of the inhibition by Telapravir
liver histology ([2]; maximum acute tolerance dose 4000 mg/kg b. wt p.o, vs water control): normal histoarchitecture
death of mice ([2]; oral, 5000 mg/kg b. wt): 40%
death of mice ([2]; oral, 5250 mg/kg b. wt): 100%
maximum acute tolerance dose ([2]; oral): 4000 mg/kg b. wt
tolerance dose relative to phyllanthin ([2]; oral, D8 4000 vs phyllanthin 1500 mg/kg): ~2.5 times
changes in general behavior and body weights ([3]; 1000 mg/kg b. wt/day oral, 28 consecutive days): did not exhibit any undesirable changes
liver histology ([3]; 1000 mg/kg b. wt/day oral, 28 days): normal histology
plasma concentration after 2 h ([4]; 500 mg/kg p.o): 595 μg mL^–1
Cmax [4, 9]: ~595 µg/mL
Tmax [4, 9]: 1 h
half-life [4, 9]: 2 h
